In ChEMBL document CHEMBL5329174, “Discovery of benzoxazole-thiazolidinone hybrids as promising antibacterial agents against Staphylococcus aureus and Enterococcus species” (RSC Med Chem, 2023) one finds MIC data, which are given here for twelve compounds.

Common to all, as to type: functional
Assay [1] concerns Klebsiella pneumoniae. The experiment in a line: Antibacterial activity against Klebsiella pneumoniae BAA-1705 assessed as reduction in bacterial growth. In short, it runs like this: (§1)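 CLSI broth microdilution in cation-supplemented Mueller–Hinton broth II; overnight starter cultures (37 °C, shaking, 18–24 h) adjusted by OD600 to ~10^6 CFU/mL. Compounds dosed from DMSO stocks (10 mg/mL stock) as two-fold dilutions, 64–0.5 mg/L. Plates held 37 °C, 18–24 h. MIC = lowest concentration without visible growth. Three independent runs, each in duplicate.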

The subject of assay [2] is Acinetobacter baumannii. Briefly: Antibacterial activity against Acinetobacter baumannii BAA-1605 assessed as reduction in bacterial growth. In short, it runs like this: as §1
Assay [3] has as its system Staphylococcus aureus. The experiment in a line: Antibacterial activity against Staphylococcus aureus ATCC 29213 assessed as reduction in bacterial growth. In short, it runs like this:
as §1

In assay [4] the test system is Pseudomonas aeruginosa. Briefly: Antibacterial activity against Pseudomonas aeruginosa ATCC 27853 assessed as reduction in bacterial growth. In short, it runs like this: as §1
In assay [5] the test system is Escherichia coli. The experiment in a line: Antibacterial activity against Escherichia coli ATCC 25922 assessed as reduction in bacterial growth. In short, it runs like this: as §1
For assay [6], the system named is Staphylococcus aureus. Briefly: Antibacterial activity against methicilin-resistant Staphylococcus aureus NRS 198 assessed as reduction in bacterial growth. The gist of the method: (§2)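 CLSI broth microdilution in cation-supplemented Mueller–Hinton broth II. Starter cultures were grown overnight at 37 °C with shaking from a single MHA colony, then diluted by OD600 to ~10^6 CFU/mL. Compounds came from 10 mg/mL DMSO stocks and were tested two-fold from 64 to 0.5 mg/L. Plates were incubated 37 °C for 18–24 h. MIC was taken as the lowest concentration with no visible growth. Three independent runs, each in duplicate.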

Assay [7] concerns Staphylococcus aureus. Briefly: Antibacterial activity against methicilin-resistant Staphylococcus aureus NRS 192 assessed as reduction in bacterial growth. In short, it runs like this: as §2
In assay [8] the test system is Staphylococcus aureus. The experiment in a line: Antibacterial activity against vancomycin-resistant Staphylococcus aureus VRS 12 assessed as reduction in bacterial growth. In short, it runs like this:
as §2

Assay [9] has as its system Staphylococcus aureus. Briefly: Antibacterial activity against methicilin-resistant Staphylococcus aureus NRS 194 assessed as reduction in bacterial growth. The gist of the method:
as §2

Assay [10] relates to Staphylococcus aureus. Briefly: Antibacterial activity against vancomycin-resistant Staphylococcus aureus VRS 1 assessed as reduction in bacterial growth. In short, it runs like this: as §2
The subject of assay [11] is Staphylococcus aureus. Briefly: Antibacterial activity against methicilin-resistant Staphylococcus aureus NRS 129 assessed as reduction in bacterial growth. In short, it runs like this:
as §2

The subject of assay [12] is Staphylococcus aureus. The experiment in a line: Antibacterial activity against methicilin-resistant Staphylococcus aureus NRS 119 assessed as reduction in bacterial growth. The gist of the method: as §2
For assay [13], the system named is Staphylococcus aureus. Briefly: Antibacterial activity against methicilin-resistant Staphylococcus aureus NRS 186 assessed as reduction in bacterial growth. In short, it runs like this: as §2
For assay [14], the system named is Staphylococcus aureus. The experiment in a line: Antibacterial activity against vancomycin-resistant Staphylococcus aureus VRS 4 assessed as reduction in bacterial growth. The gist of the method:
as §2

Assay [15] has as its system Staphylococcus aureus. Briefly: Antibacterial activity against methicilin-resistant Staphylococcus aureus NRS 100 assessed as reduction in bacterial growth. In short, it runs like this:
as §2

The subject of assay [16] is Staphylococcus aureus. Briefly: Antibacterial activity against methicilin-resistant Staphylococcus aureus NRS 193 assessed as reduction in bacterial growth. The gist of the method:
as §2

Assay [17] concerns Staphylococcus aureus. The experiment in a line: Antibacterial activity against methicilin-resistant Staphylococcus aureus NRS 191 assessed as reduction in bacterial growth. The gist of the method: as §2

The structures appear in SMILES notation. ≈ marks a conversion by molar mass, not a printed value.

As for `O=C1N/C(=N\c2nc3ccccc3o2)S/C1=C\c1ccc(Cl)cc1`, the MIC (in general, the lowest concentration that inhibits growth of the organism) is above 64 µg/mL in assay [1]; above 64 µg/mL in assay [2]; 8 µg/mL (≈ 22.5 µM) in assay [3]; above 64 µg/mL in assay [4]; above 64 µg/mL in [5].

As for `O=C1CS/C(=N/c2nc3ccccc3o2)N1`, the MIC is above 64 µg/mL in assay [1]; above 64 µg/mL in assay [2]; 8 µg/mL (≈ 34.3 µM) in assay [3]; above 64 µg/mL in [4]; above 64 µg/mL in assay [5].

Consider `COc1ccc(/C=C2\S/C(=N/c3nc4ccccc4o3)NC2=O)cc1`, for which the MIC in [1], in [2], in assay [3], in [4] and in [5] was above 64 µg/mL in each case.

As for `O=C1N/C(=N\c2nc3ccccc3o2)S/C1=C\c1ccccc1`, the MIC in [1] was above 64 µg/mL; in [2] it was above 64 µg/mL; in assay [3], 4 µg/mL (≈ 12.4 µM); in assay [4], above 64 µg/mL; in [5], above 64 µg/mL.

For the compound `O=C1N/C(=N\c2nc3ccccc3o2)S/C1=C\c1ccccc1[N+](=O)[O-]`, the MIC is above 64 µg/mL in assay [1]; above 64 µg/mL in assay [2]; 8 µg/mL (≈ 21.8 µM) in assay [3]; above 64 µg/mL in assay [4]; above 64 µg/mL in [5].

Regarding `C[C@@H](O)[C@H]1C(=O)N2C(C(=O)O)=C(S[C@@H]3CN[C@H](C(=O)N(C)C)C3)[C@H](C)[C@H]12` [MEROPENEM], the MIC in assay [6] was determined as 64 µg/mL (≈ 167 µM); in [7], 8 µg/mL (≈ 20.9 µM); in assay [8] it was 8 µg/mL (≈ 20.9 µM); in assay [9] it was 1 µg/mL (≈ 2.61 µM); in assay [10], 64 µg/mL (≈ 167 µM); in [11], 4 µg/mL (≈ 10.4 µM). Besides, the MIC in [3] was 0.125 µg/mL (≈ 0.326 µM); in assay [12] it was 64 µg/mL (≈ 167 µM); in [13], 8 µg/mL (≈ 20.9 µM); in [14] it was 64 µg/mL (≈ 167 µM); in [15], 32 µg/mL (≈ 83.4 µM); in assay [16] it was 64 µg/mL (≈ 167 µM). For the same compound, the MIC in assay [17] turned out to be 64 µg/mL (≈ 167 µM).

On to `O=C1N/C(=N\c2nc3ccccc3o2)S/C1=C\c1ccccn1`, for which the MIC in [1] was above 64 µg/mL; in assay [2], above 64 µg/mL; in assay [3], 8 µg/mL (≈ 24.8 µM); in assay [4], above 64 µg/mL; in assay [5], above 64 µg/mL.

For `O=C1N/C(=N\c2nc3ccccc3o2)S/C1=C\c1ccccc1O`, the MIC in assay [1] is above 64 µg/mL; in [2], above 64 µg/mL; in [3], 4 µg/mL (≈ 11.9 µM); in assay [4], above 64 µg/mL; in assay [5], above 64 µg/mL.

Regarding `O=C1N/C(=N\c2nc3ccccc3o2)S/C1=C\c1cccs1`, the MIC in [1] was above 64 µg/mL; in assay [2], above 64 µg/mL; in assay [3], 16 µg/mL (≈ 48.9 µM); in assay [4], above 64 µg/mL; in [5], above 64 µg/mL.

As to `CN(C)c1ccc(/C=C2\S/C(=N/c3nc4ccccc4o3)NC2=O)cc1`, the MIC in assay [1], in assay [2], in [3], in assay [4] and in assay [5] was above 64 µg/mL throughout.

As for `CSc1ccc(/C=C2\S/C(=N/c3nc4ccccc4o3)NC2=O)cc1`, the MIC in assay [1] was above 64 µg/mL; in assay [2], above 64 µg/mL; in [3] it was 32 µg/mL (≈ 87.1 µM); in assay [4], above 64 µg/mL; in assay [5], above 64 µg/mL.

Consider `O=C1N/C(=N\c2nc3ccccc3o2)S/C1=C\c1ccccc1Cl`, for which the MIC in assay [1] was above 64 µg/mL; in [2], above 64 µg/mL; in [3], 16 µg/mL (≈ 45 µM); in assay [4], above 64 µg/mL; in [5] it was above 64 µg/mL.
